The values below come from ChEMBL document CHEMBL1156619, “TX-2152: a conformationally rigid and electron-rich diyne analogue of FTY720 with in vivo antiangiogenic activity” (Bioorg Med Chem, 2008).

The structures appear in SMILES notation.

A short description of data set [1]: Hydrophobicity, Log P of the compound. The format is physicochemical. The settings on record: octanol/water. Summed up:
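Observed logP (logPow) measured by HPLC on a C18 column. Mobile phase methanol/water 3:1 (v/v) at 1.0 mL/min, UV detection at 254 nm. Test and reference compounds dissolved in mobile phase for injection.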

The species entered for data set [2] is Gallus gallus. Kind of data set: Antiangiogenic activity in chick embryo chorioallantoic membrane assessed as number of eggs showing 3 mm avascular zone at 1 ug. The format is functional, tissue-based. The procedure, abridged:
(§1)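 Fertilized chicken eggs held at 37.6 °C, humidified, for 4 days; 3 mL albumin withdrawn and air sac displaced to drop the CAM, window capped, incubation at 39.0 °C. Next day a silicon ring placed on the 2–3 mm CAM and test solution applied dropwise at room temperature. Compounds in DMSO, vehicle control 0.05% DMSO in 1% methyl cellulose/0.9% NaCl. After 1 day incubator raised to 39.5 °C and eggs incubated 1 more day. Vessels then visualized by injecting fat emulsion (1 mL) into the CAM and scored for inhibition.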

The species named for data set [3] is Gallus gallus. Kind of data set: Antiangiogenic activity in chick embryo chorioallantoic membrane assessed as number of eggs showing 3 mm avascular zone at 10 ug. The format is functional, tissue-based. The procedure, abridged:
as §1

For data set [4], the species on record is Gallus gallus. Kind of data set: Antiangiogenic activity in chick embryo chorioallantoic membrane assessed as number of eggs showing 3 mm avascular zone at 2.5 ug. The format is functional, tissue-based. Summed up:
as §1

The species named for data set [5] is Gallus gallus. The data set can be described thus: Antiangiogenic activity in chick embryo chorioallantoic membrane assessed as number of eggs showing 3 mm avascular zone at 5 ug. The class given is functional, tissue-based. The procedure, abridged:
as §1

For data set [6], the species on record is Gallus gallus. Kind of data set: Antiangiogenic activity in chick embryo chorioallantoic membrane assessed as number of eggs showing 3 mm avascular zone at 100 ug. The format is functional, tissue-based. Summed up:
as §1

Take `CC(=O)NC(CCc1ccc(C#CC#C[Si](C)(C)C)cc1)(COC(C)=O)COC(C)=O`: the logP – broadly, the decadic logarithm of the partition coefficient of the neutral form, usually between octanol and water – in data set [1] came to 4.97.

`C#CC#Cc1ccc(CCC(N)(CO)CO)cc1`: the inhibition (usually how much of the control response was suppressed) was found to be 35% in data set [2], 90% in data set [3], 71% in data set [4] and 79% in data set [5].

In turn, `CC(=O)NC(CCc1ccc(C#C[Si](C)(C)C)cc1)(COC(C)=O)COC(C)=O` yielded a logP in data set [1] of 4.07.

For the compound `CCCCCCCCc1ccc(CCC(N)(CO)CO)cc1`, the figures for the inhibition in data set [2], in data set [3] and in data set [6] were 40%, 77% and 100%, respectively.

Consider `CC(=O)NC(CCc1ccc(C#CC#CC#C[Si](C)(C)C)cc1)(COC(C)=O)COC(C)=O`, for which the logP in data set [1] is 5.9.

Consider `C#Cc1ccc(CCC(N)(CO)CO)cc1`, for which the inhibition in data set [2] amounted to 17%; in data set [3], 42%; in data set [5], 17%.

In the case of `C#CC#CC#Cc1ccc(CCC(N)(CO)CO)cc1`, the inhibition in data set [2] was 40%; in data set [3] it was 60%; in data set [4], 67%; in data set [5], 67%.

As to `CO[C@@H]1[C@H](OC(=O)NC(=O)CCl)CC[C@]2(CO2)[C@H]1[C@@]1(C)O[C@@H]1CC=C(C)C`, the inhibition in data set [2] came to 50%; in data set [3], 82%; in data set [5], 78%.
